# Results as given in ChEMBL document CHEMBL1629563, “Pharmacokinetic and safety evaluation of BILR 355, a second-generation nonnucleoside reverse transcriptase inhibitor, in healthy volunteers” (Antimicrob Agents Chemother, 2008).
# Tests used:
# Homo sapiens [1] = test: Toxicity in healthy human assessed as occurrence of vomiting at 50 mg, po administered as single dose relative to control; format: organism-based; conditions: in vivo
# Homo sapiens [2] = test: Toxicity in healthy human assessed as occurrence of migraine at 25 mg, po administered as single dose relative to control; format: organism-based; conditions: in vivo
# Homo sapiens [3] = test: Toxicity in healthy human assessed as occurrence of migraine at 100 mg, po administered as single dose relative to control; format: organism-based; conditions: in vivo
# Homo sapiens [4] = test: Toxicity in healthy human assessed as occurrence of neurological eyelid disorder at 5 mg, po administered as single dose relative to control; format: organism-based; conditions: in vivo
# [5] = Apparent oral clearance in healthy human at 5 mg, po administered as single dose coadministered with 100 mg of ritonavir; format: ADME, organism-based; conditions: in vivo
# How it was run: (§1)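 Healthy male volunteers, fasted. Ritonavir 100 mg given 10 h before and again together with single oral BILR 355 in PEG solution. EDTA plasma sampled predose to 144 h. LC-MS/MS assay after protein precipitation. Noncompartmental analysis, AUC by linear up/log down trapezoidal rule; Vss = CL/F·(MRTp.o. − 1/Ka).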
# [6] = Mean residence time in healthy human at 37.5 mg, po administered as single dose coadministered with 100 mg of ritonavir; format: ADME, organism-based; conditions: in vivo
# [7] = Apparent volume of distribution in terminal phase in high fat fed healthy human at 50 mg, po administered as single dose coadministered with 100 mg of ritonavir; format: ADME, organism-based; conditions: in vivo, read-out: Vz/F
# How it was run: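 Fed cohort: healthy males ate an FDA-recipe high-fat breakfast (about 150/250/500-600 cal from protein/carbohydrate/fat) 30 min before a 50 mg oral dose of BILR 355 in PEG solution. Ritonavir 100 mg was given 10 h before and with the dose. Plasma was sampled over 144 h and assayed by LC-MS/MS. Noncompartmental analysis gave Cmax and Vz/F. Vss/F = CL/F·(MRTp.o. − 1/Ka).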
# [8] = Renal clearance in healthy human at 50 mg, po administered as single dose coadministered with 100 mg of ritonavir by high-pressure liquid chromatography-tandem mass spectrometry/mass spectrometry method; format: ADME, organism-based, Kidney; conditions: in vivo, read-out: CL_renal (converted)
# [9] = Drug excretion in healthy human urine assessed as unchanged drug at 12.5 mg, po administered as single dose coadministered with 100 mg of ritonavir by high-pressure liquid chromatography-tandem mass spectrometry/mass spectrometry method; format: ADME, organism-based; conditions: read-out: Drug uptake
# How it was run: (§2)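 Ritonavir 100 mg was given 10 h before and with one oral dose of BILR 355 in PEG solution. Urine was collected by weight as predose blank, then 0-6, 6-24 and 24-72 h, stored at −20°C and assayed by LC-MS/MS. fe = unchanged drug excreted (Ae) as a percentage of dose. Line 50: high-fat breakfast 30 min before dosing.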
# [10] = Drug excretion in healthy human urine assessed as unchanged drug in high fat fed healthy human at 50 mg, po administered as single dose coadministered with 100 mg of ritonavir by high-pressure liquid chromatography-tandem mass spectrometry/mass spectrometry method; format: ADME, organism-based; conditions: read-out: Drug uptake; how it was run: as §2
# Homo sapiens [11] = test: Toxicity in healthy human assessed as occurrence of aphthous stomatitis at 50 mg, po administered as single dose coadministered with 100 mg of ritonavir; format: organism-based; conditions: in vivo
# Homo sapiens [12] = test: Toxicity in high fat fed healthy human assessed as occurrence of diarrhea at 50 mg, po administered as single dose coadministered with 100 mg of ritonavir; format: organism-based; conditions: in vivo
# Homo sapiens [13] = test: Toxicity in healthy human assessed as occurrence of fatigue at 87.5 mg, po administered as single dose coadministered with 100 mg of ritonavir; format: organism-based; conditions: in vivo
# [14] = AUC (0 to infinity) in healthy human at 12.5 mg, po administered as single dose; format: ADME, organism-based; design: dose 12.5 mg, route oral, time infinity; conditions: plasma
# How it was run: (§3)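 Healthy male volunteers, six active plus two placebo per dose group, single oral dose in PEG solution with 200 ml water after overnight fast; breakfast 60 to 90 min post-dose. EDTA plasma sampled predose to 144 h. Assayed by validated LC-MS/MS after protein precipitation. Noncompartmental analysis, AUC by linear up/log down trapezoidal rule; Vss = CL/F·(MRTp.o. − 1/Ka).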
# [15] = Cmax in healthy human at 5 mg, po administered as single dose by high-pressure liquid chromatography-tandem mass spectrometry/mass spectrometry method; format: ADME, organism-based; design: dose 5 mg, route oral; conditions: in vivo
# How it was run: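 Single fasting oral dose of BILR 355 in PEG solution with 200 ml tap water, given to healthy males. Standard breakfast came 60-90 min after the dose. EDTA plasma was sampled predose to 144 h, stored below −18°C and assayed by LC-MS/MS after protein precipitation. Noncompartmental analysis gave Vz/F. Vss/F = CL/F·(MRTp.o. − 1/Ka), with Ka from compartmental modelling.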
# [16] = Apparent oral clearance in healthy human at 50 mg, po administered as single dose; format: ADME, organism-based; conditions: in vivo; how it was run: as §3
# Homo sapiens [17] = test: Toxicity in healthy human assessed as occurrence of abdominal pain at 25 mg, po administered as single dose relative to control; format: organism-based, Abdomen; conditions: in vivo
# Homo sapiens [18] = test: Toxicity in healthy human assessed as occurrence of abdominal pain at 75 mg, po administered as single dose relative to control; format: organism-based, Abdomen; conditions: in vivo
# Homo sapiens [19] = test: Toxicity in healthy human assessed as occurrence of abdominal pain at 100 mg, po administered as single dose relative to control; format: organism-based, Abdomen; conditions: in vivo
# [20] = Apparent volume of distribution at steady state in healthy human at 100 mg, po administered as single dose; format: ADME, organism-based; conditions: in vivo, read-out: Vss/F; how it was run: as §3
# [21] = Drug excretion in healthy human urine assessed as unchanged drug in healthy human at 12.5 mg, po administered as single dose by high-pressure liquid chromatography-tandem mass spectrometry/mass spectrometry method; format: ADME, organism-based; conditions: read-out: Drug uptake
# How it was run: (§4)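 Urine was collected by weight after one oral dose of BILR 355 in PEG solution in fasted healthy males. Intervals were predose blank, 0-6, 6-24 and 24-72 h, with the bladder voided before each. Aliquots were stored at −20°C and assayed by LC-MS/MS. fe = amount of unchanged drug excreted (Ae) as a percentage of the administered dose.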
# [22] = Drug excretion in healthy human urine assessed as unchanged drug at 75 mg, po administered as single dose by high-pressure liquid chromatography-tandem mass spectrometry/mass spectrometry method; format: ADME, organism-based; conditions: read-out: Drug uptake; how it was run: as §4
# [23] = Drug excretion in healthy human urine assessed as unchanged drug at 100 mg, po administered as single dose by high-pressure liquid chromatography-tandem mass spectrometry/mass spectrometry method; format: ADME, organism-based; conditions: read-out: Drug uptake; how it was run: as §4
# [24] = AUC (0 to infinity) in healthy human at 25 mg, po administered as single dose coadministered with 100 mg of ritonavir; format: ADME, organism-based; design: dose 25 mg, route oral, time infinity; conditions: plasma; how it was run: as §1
# [25] = AUC (0 to infinity) in healthy human at 37.5 mg, po administered as single dose coadministered with 100 mg of ritonavir; format: ADME, organism-based; design: dose 37.5 mg, route oral, time infinity; conditions: plasma; how it was run: as §1
# [26] = Cmax in healthy human at 87.5 mg, po administered as single dose coadministered with 100 mg of ritonavir by high-pressure liquid chromatography-tandem mass spectrometry/mass spectrometry method; format: ADME, organism-based; design: dose 87.5 mg, route oral; conditions: in vivo
# How it was run: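 Healthy male volunteers, fasted overnight, got one oral dose of BILR 355 in PEG solution with 200 ml water. Ritonavir 100 mg was given 10 h before and again with the dose. Plasma was sampled (EDTA) from predose to 144 h and assayed by validated LC-MS/MS. Cmax and Vz/F came from noncompartmental analysis. Vss/F = CL/F·(MRTp.o. − 1/Ka), with Ka from compartmental modelling.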
# [27] = Half life in healthy human at 37.5 mg, po administered as single dose coadministered with 100 mg of ritonavir; format: ADME, organism-based; conditions: in vivo
smiles,measurement,setting,value
CCN1c2ncc(CCOc3cc[n+]([O-])c4ccccc34)cc2C(=O)N(C)c2cccnc21 [BILR 355],Activity,Homo sapiens [1],0%
same,Activity,Homo sapiens [2],0%
same,Activity,Homo sapiens [3],0%
same,Activity,Homo sapiens [4],0%
same,CL/F,[5],122 mL/min
same,MRT,[6],16.9 h
same,Vd/F,[7],100 L
same,CL renal,[8],4.87 mL/min
same,dose excreted,[9],6.37%
same,dose excreted,[10],4.62%
same,Activity,Homo sapiens [11],0%
same,Activity,Homo sapiens [12],0%
same,Activity,Homo sapiens [13],0%
same,AUC(0-inf),[14],0.0718 µg·h/mL
same,Cmax,[15],0.00436 µg/mL
same,CL/F,[16],2150 mL/min
same,Activity,Homo sapiens [17],16.7%
same,Activity,Homo sapiens [18],16.7%
same,Activity,Homo sapiens [19],0%
same,Vd/F,[20],163 L
same,dose excreted,[21],0.212%
same,dose excreted,[22],0.602%
same,dose excreted,[23],0.816%
same,AUC(0-inf),[24],4.34 µg·h/mL
same,AUC(0-inf),[25],5.96 µg·h/mL
same,Cmax,[26],0.838 µg/mL
same,half-life,[27],11 h
